From PubChem
UCH37 DUB inh = human UCH37 deubiquitinating enzyme inhibition. Q9Y5K5. purified proteasome/UCH37, Ub-AMC cleavage fluorescence. inhibition, % (concentration not given with the values). 330,000 compounds, 0.33% hits. AID 588478;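 active means mean inhibition over replicate wells above about 20%, limit read from the data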
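assay system = human UCH37 enzyme supplied as purified proteasome complex | amount = proteasome at 0.15 nM in the dispensed enzyme solution | schedule = 30 min compound-proteasome preincubation then 25 min substrate reaction, room temperature | measured by = fluorescence, ex 355 nm, em 460 nm | benchmarks = no-proteasome wells (full inhibition) and compound-free wells (no inhibition)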
SENP6 inh = inhibitors of human SENP6 protease; Q9GZR1; Recombinant SENP6 catalytic domain, aminoluciferin luminescence; inhibition, % at 10 µM; 330,000 compounds, 1.8% hits;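 active means inhibition above about 50% at the single tested dose, limit read from the data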
SENP1 inh = inhibitors of human SENP1 SUMO protease catalytic domain; 360,000 compounds, 0.21% hits; inhibition, % at 10 µM; Q9P0U3; recombinant SENP1 catalytic domain, CyPet-SUMO1-YPet FRET cleavage;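 active means inhibition at least 30% at 10 µM, raw YFP signal under a set limit, fluorescence ratio 0.5 to 1.5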
Target sequence (Q9P0U3 419-644 limits assumed): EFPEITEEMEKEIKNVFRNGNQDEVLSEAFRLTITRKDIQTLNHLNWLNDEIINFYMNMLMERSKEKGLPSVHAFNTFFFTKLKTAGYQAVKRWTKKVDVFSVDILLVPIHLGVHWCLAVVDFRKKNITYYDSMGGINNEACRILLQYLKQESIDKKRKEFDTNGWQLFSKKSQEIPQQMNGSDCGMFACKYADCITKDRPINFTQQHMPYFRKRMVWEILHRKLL
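system = hSENP1 catalytic domain, recombinant | reagent = SFCypet-SUMO1-SFYpet substrate at 25 nM | doses = one dose per compound, 10 µM, 0.5% DMSO | incubation = enzyme reaction for 50 min at room temperature, dark | measured by = FRET, CFP and YFP emission | controls = no-enzyme low, enzyme-DMSO high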
SENP8 block-1 = SENP8 (human) protease inhibition. recombinant SENP8, Nedd8 substrate fluorescence. Q96LD8. 360,000 compounds, 0.64% hits. inhibition, % at 20 µM. AID 602440; in the data active means inhibition mostly above about 40%, no sharp cut-off; inactive means mostly below about 27%
Target sequence (Q96LD8 whole entry, looked up): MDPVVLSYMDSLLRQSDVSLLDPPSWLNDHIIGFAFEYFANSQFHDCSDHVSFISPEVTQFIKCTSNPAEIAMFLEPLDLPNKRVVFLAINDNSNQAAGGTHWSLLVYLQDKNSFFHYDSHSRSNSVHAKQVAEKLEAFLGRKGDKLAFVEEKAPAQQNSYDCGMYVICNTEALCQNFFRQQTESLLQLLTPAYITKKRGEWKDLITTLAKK
SENP8 block-2 = SENP8 protease inhibition. inhibition, % at 10 µM. Q96LD8. purified SENP8, Z-RLRGG-aminoluciferin cleavage, luminescence. AID 2540. 330,000 compounds, 1.2% hits; in the data active means inhibition above about 50%
SENP7 inh = inhibitors of human SENP7 protease | Q9BQF6 | recombinant SENP7, Z-RLRGG-aminoluciferin luminescence, 40 min | inhibition, % at 5 µM | 330,000 compounds, 1.5% hits | AID 434973;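 active means inhibition above about 50% at the single test dose, limit read from the data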
SENP8 confirm = human SENP8 inhibition, confirmed | shares compounds with SENP7 inh | Recombinant SENP8, Z-RLRGG-aminoluciferin luminescence, 60 min | inhibition, % at 12.5 µM | 6,200 compounds, 40% hits;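 active means mean inhibition across replicates above about 50%, limit read from the data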
SENP6 conf = confirmation of human SENP6 protease inhibitors; shares compounds with SENP7 inh; inhibition, % at 12.5 µM; recombinant SENP6, Z-RLRGG-aminoluciferin luminescence; 6,200 compounds, 58% hits
SENP7 confirm = confirmation of human SENP7 protease inhibitors | shares compounds with SENP7 inh | recombinant SENP7, Z-RLRGG-aminoluciferin luminescence, 40 min | inhibition, % at 12.5 µM | 6,200 compounds, 69% hits | AID 488917
Casp3 select = caspase-3 inhibition (SENP selectivity assay); inhibition, % at 12.5 µM; shares compounds with SENP7 inh; purified caspase-3, Z-DEVD-aminoluciferin luminescence, 60 min; 6,200 compounds, 60% hits;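 active means mean inhibition above about 50%, limit read from the data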
Target sequence (P42574 28-227 limits assumed): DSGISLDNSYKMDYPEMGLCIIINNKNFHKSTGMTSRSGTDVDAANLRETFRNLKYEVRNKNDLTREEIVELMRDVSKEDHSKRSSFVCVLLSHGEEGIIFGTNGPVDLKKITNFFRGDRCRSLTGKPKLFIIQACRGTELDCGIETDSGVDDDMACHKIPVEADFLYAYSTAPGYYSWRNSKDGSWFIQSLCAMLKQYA
SENP luc ctr = luminescence interference (SENP counter-screen); shares compounds with SENP7 inh; Pre-incubated SENP8/Z-RLRGG-aminoluciferin, luciferase luminescence interference; inhibition, % at 12.5 µM; 6,200 compounds, 39% hits;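 active means mean inhibition above about 50% when retested at one dose, limit read from the data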
Of the large screens only hits and unclear results are named; the others gave an inactive call (follow-up assays come after a bar, where shown). The list is not random: actives were taken first. Their share in the collection is about 2.6%.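 How the source made its calls, unless noted: active means mean inhibition above about 50% in the one-dose retest (limit read from the data); inactive means the rest.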

O=C(Nc1ccccc1)Nc1cccc2nsnc12	SENP6 inh 95, SENP8 block-2 91, SENP7 inh 95 | SENP8 confirm 96 | SENP6 conf 96 | SENP7 confirm 100 | Casp3 select 92 | SENP luc ctr 90
O=C(Nc1ccc(-c2cn3ccccc3n2)cc1)c1ccco1	SENP6 inh 71, SENP7 inh 59 | SENP8 confirm 59 | SENP6 conf 58 | SENP7 confirm 85 | Casp3 select 79 | SENP luc ctr 69
COCCn1c(N)c(C(=O)OCc2ccccc2)c2nc3ccccc3nc21	SENP6 inh 73, SENP8 block-2 61 | SENP8 confirm inactive | SENP6 conf inactive | SENP7 confirm inactive | Casp3 select inactive | SENP luc ctr inactive
N#Cc1cc(C#N)c(SCC(=O)N2CC(=O)Nc3ccccc32)nc1N	none
Cc1ccc2c(CC(=O)N3CCc4ccccc43)coc2c1	SENP6 inh 81.3, SENP8 block-2 66.1, SENP7 inh 81.9 | SENP8 confirm inactive | SENP6 conf inactive | SENP7 confirm 59.5 | Casp3 select 69.5 | SENP luc ctr inactive
Cc1cccc(CCN2C(N(C)C)=NC[C@@H]2CC(C)C)c1	UCH37 DUB inh 33.5
Cc1ccccc1NC(=O)CCC(=O)NN=Cc1ccncc1	none (no result: SENP6 inh, SENP1 inh, SENP8 block-1, SENP8 block-2, SENP7 inh)
COc1ccc(-c2nc(-c3ccc(Br)o3)no2)cc1	SENP7 inh 70 | SENP8 confirm inactive | SENP6 conf inactive | SENP7 confirm inactive | Casp3 select inactive | SENP luc ctr inactive
Cc1ncsc1C(=O)Nc1nc2c(s1)CC(C)CC2 (centres undefined)	SENP6 inh 96, SENP8 block-2 92, SENP7 inh 98 | SENP8 confirm inactive | SENP6 conf 72 | SENP7 confirm 93 | Casp3 select 84 | SENP luc ctr inactive
Cc1ccc(-c2c(C(=O)Nc3ccccc3C)c(C)[nH]c(=S)c2C#N)o1	none (no result: UCH37 DUB inh)
O=C1CN(C(=O)COC(=O)c2cccs2)c2ccccc2N1	none
CC(=O)Nc1nc2ccc(NC(=O)c3ccco3)cc2s1	none
c1ccc2c(C3=NNC(=NC4CC4)SC3)c[nH]c2c1	SENP6 inh 63 | SENP8 confirm inactive | SENP6 conf inactive | SENP7 confirm 81 | Casp3 select 80 | SENP luc ctr 67
CCOC(=O)c1ccc(Nc2cnc3ccccc3n2)cc1	SENP7 inh 56 | SENP8 confirm inactive | SENP6 conf inactive | SENP7 confirm 63 | Casp3 select inactive | SENP luc ctr inactive
O=C(/C=C\Nc1ccccn1)c1ccc(Cl)cc1	SENP6 inh 95.5, SENP8 block-2 94.7 | SENP8 confirm inactive | SENP6 conf 77.0 | SENP7 confirm 87.7 | Casp3 select 75.2 | SENP luc ctr inactive
COc1ccccc1OCCn1cc(C=Nn2cnnc2)c2ccccc21	none (no result: SENP6 inh, SENP1 inh, SENP8 block-1, SENP8 block-2, SENP7 inh)
Cc1cc(Cl)c(O)c(-n2nc3ccccc3n2)c1	SENP7 inh 70.8 | SENP8 confirm inactive | SENP6 conf inactive | SENP7 confirm inactive | Casp3 select inactive | SENP luc ctr inactive
COc1cccc(-c2nc(-c3ccccc3)no2)c1	SENP6 inh 95, SENP8 block-2 89, SENP7 inh 95 | SENP8 confirm 87 | SENP6 conf 93 | SENP7 confirm 98 | Casp3 select 85 | SENP luc ctr 83
Cc1ccc(C=NNC(=O)Cn2cncn2)cc1	none (no result: SENP6 inh, SENP1 inh, SENP8 block-1, SENP8 block-2, SENP7 inh)
CC(=O)N1N=C(c2cccc([N+](=O)[O-])c2)OC1c1ccc(Br)cc1 (centres undefined)	none
Cc1cc(=O)n2ccccc2c1C#N	none
Cc1ccc(SCc2nc(-c3ccccn3)no2)cc1	none
CC(C)n1c(O)c(N=Nc2ccc(Cl)c(C(=O)O)c2)c2ccccc21	none
O=[N+]([O-])c1ccc(C=Nc2cccc3ccccc23)s1	SENP6 inh 58 | SENP8 confirm inactive | SENP6 conf inactive | SENP7 confirm inactive | Casp3 select inactive | SENP luc ctr inactive
Cc1ccc(S(=O)(=O)CCSc2ccc(C(F)(F)F)cn2)cc1	none
Nc1nc2ccccc2n1N=Cc1ccc(-c2ccccc2)o1	none (no result: SENP6 inh, SENP1 inh, SENP8 block-1, SENP8 block-2, SENP7 inh)
COc1ccc(-c2cn(CCC(=O)O)c(-c3ccncc3)n2)cc1	none
Cc1cccc(N=Cc2sc3ccccc3c2O)n1	none (no result: SENP6 inh, SENP1 inh, SENP8 block-1, SENP8 block-2, SENP7 inh)
CCNc1ccccc(-c2ccc3ccccc3n2)c1=O	none
CCCCNC(=S)NN=Cc1cc(C)ccc1C	none (no result: SENP6 inh, SENP1 inh, SENP8 block-1, SENP8 block-2, SENP7 inh)
Cc1cc(C(=O)NN=Cc2ccc(O)c([N+](=O)[O-])c2)c(C)n1-c1ccc(F)cc1	none (no result: SENP6 inh, SENP1 inh, SENP8 block-1, SENP8 block-2, SENP7 inh)
CC(=NNC(=S)NC1CCCCC1)c1ccccc1	none (no result: SENP6 inh, SENP1 inh, SENP8 block-1, SENP8 block-2, SENP7 inh)
O=C1C(=O)N(Cc2ccccc2)C(=O)N1CCN1C(=O)c2ccccc2C1=O	none
